Among the data in ChEMBL document CHEMBL3244365, “Synthesis of potential hypolipidemic agents. Reaction of substituted phenyl 2,3-epoxypropyl ethers with adenine, uracil, and thymine” (J Med Chem, 1978) are level, % of control, Activity and inhibition values, retold here.

Calls of active or inactive are those of the source. No cut-off for these calls is given here.

For data set [1], the system named is Rattus norvegicus. Put plainly: Hypolipidemic activity in Sprague-Dawley rat assessed as decrease in serum cholesterol at 10 mg/kg/day, po after 22 to 24 hrs by Liebermann-Burchard reaction (reference value: 100 +/- 8%). In kind it is functional. In outline: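 Male Sprague-Dawley rats were kept on rodent chow with water ad libitum. Compounds were suspended and homogenized in 1% CMC-water and given by oral intubation once daily at 11:00 a.m., with doses based on weekly body weights. Tail-vein blood was taken 22-24 h after dosing into nonheparinized microcapillary tubes and centrifuged 3 min. Serum cholesterol (mg %) was measured on duplicate 30-μl non-hemolyzed samples by a modified Liebermann-Burchard reaction.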

Data set [2] has as its system Rattus norvegicus. The data set can be described thus: Hypolipidemic activity in Sprague-Dawley rat assessed as inhibition of incorporation of [1,3-14C]glycerol in liver phospholipid at 50 mg/kg, po qd for 1 week (reference value: 100 +/- 8.3%); values are per cent of control. The following applies: 168 h.
Data set [3] relates to Rattus norvegicus. Put plainly: Hypolipidemic activity in Sprague-Dawley rat assessed as change in liver triglyceride at 50 mg/kg, po qd for 1 week (reference value: 100 +/- 8.4%). The following applies: 168 h.
Data set [4] deals with Rattus norvegicus. Put plainly: Toxicity in Sprague-Dawley rat assessed as change in body weight at 10 to 100 mg/kg, po. In kind it is organism-based. Also noted: dose 10-100 mg/kg, route oral. The following applies: in vivo. In outline:
(§1)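 Male Sprague-Dawley rats received 10-100 mg/kg orally once daily for 7 days as a 1% CMC-water suspension. Body weight gain, food intake and deaths were monitored.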

Data set [5] has as its system Rattus norvegicus. Put plainly: Hypolipidemic activity in Sprague-Dawley rat assessed as decrease in serum triglyceride at 100 mg/kg, po qd for 1 week (reference value: 100 +/- 5.3%). In kind it is functional. The following applies: 168 h.
Data set [6] has as its system Rattus norvegicus. Put plainly: Hypolipidemic activity in Sprague-Dawley rat assessed as inhibition of incorporation of [1,3-14C]glycerol in liver triglyceride at 50 mg/kg, po qd for 1 week (reference value: 100 +/- 8.4%); values are per cent of control. The conditions noted are these: 168 h.
The subject of data set [7] is Rattus norvegicus. Put plainly: Hypolipidemic activity in Sprague-Dawley rat assessed as inhibition of incorporation of [1,3-14C]glycerol in liver triglyceride at 100 mg/kg, po qd for 1 week (reference value: 100 +/- 8.4%); values are per cent of control. The conditions noted are these: 168 h.
Data set [8] concerns Rattus norvegicus. The data set can be described thus: Hypolipidemic activity in Sprague-Dawley rat assessed as liver triglyceride level at 100 mg/kg, po qd for 1 week (reference value: 100 +/- 8.4%). The conditions noted are these: 168 h.
The test system of data set [9] is Liver microsome. Put plainly: Hypolipidemic activity in rat liver microsomes assessed as inhibition of incorporation of [1,3-14C]glycerol 3-phosphate ino neutral lipid at 0.5 to 5 mM. The format is functional. The procedure, abridged:
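Rat liver microsomes were incubated with sn-[1,3-14C]glycerol 3-phosphate in the presence of ATP, palmitate, CoA and Mg2+. Label incorporated into neutral lipid (diglyceride + triglyceride) was measured, and phosphatidic acid accumulation was also followed.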

The test system of data set [10] is Rattus norvegicus. Put plainly: Hypolipidemic activity in Sprague-Dawley rat assessed as decrease in liver triglyceride at 10 mg/kg, po qd for 1 week (reference value: 100 +/- 8.4%). The conditions noted are these: 168 h. In kind it is functional.
Data set [11] relates to Rattus norvegicus. Put plainly: Hypolipidemic activity in Sprague-Dawley rat assessed as decrease in serum triglyceride at 10 mg/kg, po qd for 1 week (reference value: 100 +/- 5.3%). In kind it is functional. The following applies: 168 h.
Data set [12] relates to Rattus norvegicus. Put plainly: Hypolipidemic activity in Sprague-Dawley rat assessed as incorporation of [1,3-14C]glycerol in liver phospholipid at 100 mg/kg, po qd for 1 week (reference value: 100 +/- 8.3%). The following applies: 168 h.
The test system of data set [13] is Rattus norvegicus. Put plainly: Toxicity in Sprague-Dawley rat assessed as change in food intake at 10 to 100 mg/kg, po. The format is organism-based. Also noted: dose 10-100 mg/kg, route oral. The conditions noted are these: in vivo. In outline:
as §1

Data set [14] deals with Rattus norvegicus. The data set can be described thus: Hypolipidemic activity in Sprague-Dawley rat assessed as inhibition of incorporation of [1,3-14C]glycerol in liver triglyceride at 10 mg/kg, po qd for 1 week (reference value: 100 +/- 8.4%); values are per cent of control. The conditions noted are these: 168 h.
Data set [15] has as its system Rattus norvegicus. The data set can be described thus: Hypolipidemic activity in Sprague-Dawley rat assessed as incorporation of [1,3-14C]glycerol in liver phospholipid at 10 mg/kg, po qd for 1 week (reference value: 100 +/- 8.3%). The conditions noted are these: 168 h.
The species named for data set [16] is Rattus norvegicus. The data set can be described thus: Inhibition of rat phosphatidate phosphohydrolase in liver microsomes assessed as reduction in enzyme activity at 2 mmol. (Microsomes from liver hold many membrane-bound enzymes, among them those of drug oxidation.)
In data set [17] the test system is Rattus norvegicus. The data set can be described thus: Hypolipidemic activity in Sprague-Dawley rat assessed as decrease in serum triglyceride at 50 mg/kg, po qd for 1 week (reference value: 100 +/- 5.3%). The format is functional. The following applies: 168 h.

With `Nc1ncnc2c1ncn2CC(O)COc1ccc(C(=O)c2ccccc2)cc1` (stereo unspecified), in data set [1], the level, % of control at 10 mg/kg/day turned out to be 118%.
Same read-out and setting: next, `O=c1ccn(CC(O)COc2ccc(Cl)cc2)c(=O)[nH]1` (stereo unspecified): 102%; `COc1ccc(OCC(O)Cn2ccc(=O)[nH]c2=O)cc1` (stereo unspecified): 93%; `Cc1cn(CC(O)COc2ccc(Cl)cc2)c(=O)[nH]c1=O` (stereo unspecified): 96%.
Usually inhibition stands for the relative decrease from the control value, in per cent. On to `Nc1ncnc2c1ncn2CC(O)COc1ccc(Cl)cc1` (stereo unspecified), for which the level, % of control at 50 mg/kg in [2] was 33.5%; in data set [3] it was 252%; in data set [6], 29%; in data set [17], 38.5%. Further, the Activity entry in data set [4] and in [13] was “Non-toxic” throughout. Further, the level, % of control at 100 mg/kg in [5] is 40.3%; in data set [7] it was 31.8%; in data set [8] it was 345%; in data set [12], 36.7%. In addition, the level, % of control at 10 mg/kg/day in data set [1] was found to be 93%. In addition, in data set [9], the inhibition result was “Active”. In addition, the level, % of control at 10 mg/kg in data set [10] is 57.6%; in data set [11] it was 73%; in data set [14] it was 36.7%; in data set [15], 74.9%. In addition, in [16], the inhibition came to 50%.
Consider `Nc1ncnc2c1ncn2CC(O)COc1ccccc1Cl` (stereo unspecified), for which, in data set [1], the level, % of control at 10 mg/kg/day is 93%.
Still for that read-out and setting: next, `Nc1ncnc2c1ncn2CC(O)CSc1ccc(Cl)cc1` (stereo unspecified): 79%.
For the molecule `Cc1ccc(OCC(O)Cn2ccc(=O)[nH]c2=O)cc1` (stereo unspecified), in data set [1], the level, % of control at 10 mg/kg/day was 89%.
Consider `COc1ccc(OCC(O)Cn2cnc3c(N)ncnc32)cc1` (stereo unspecified), for which the level, % of control at 10 mg/kg/day in [1] was determined as 93%.
Take `Nc1ncnc2c1ncn2CC(O)COc1ccc(Br)cc1` (stereo unspecified): in data set [1], the level, % of control at 10 mg/kg/day turned out to be 96%.
Still for that read-out and setting: next, `Nc1ncnc2c1ncn2CC(O)COc1cccc(Cl)c1` (stereo unspecified): 97%.
Consider `Cc1ccc(OCC(O)Cn2cc(C)c(=O)[nH]c2=O)cc1` (stereo unspecified), for which the level, % of control at 10 mg/kg/day in [1] was 99%.
The same measure, in the same setting: the result for `CC(=O)c1ccc(OCC(O)Cn2cnc3c(N)ncnc32)cc1` (stereo unspecified) reads 99%; that for `Nc1ncnc2c1ncn2CC(O)COc1ccc(F)cc1` (stereo unspecified), 86%.
The same measure, in the same setting: next, `CC(C)(C)c1ccc(OCC(O)Cn2cnc3c(N)ncnc32)cc1` (stereo unspecified): 110%.
